ChEMBL document CHEMBL2346534, “Design, synthesis and in vitro anti-proliferative activity of 4,6-quinazolinediamines as potent EGFR-TK inhibitors” (Eur J Med Chem, 2013)

Key:
Format in all cases: functional
[1] = tested on: UO-31; assay: Cytotoxicity against human UO31 cells after 48 hrs by SRB assay; details: UO-31, 48 h
How it was run: (§1)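 NCI 60 five-dose screen. Cells in RPMI 1640 with 5% FBS and 2 mM L-glutamine, plated at 5000–40,000 cells/well by doubling time, pre-incubated 24 h at 37 °C, 5% CO2. Time-zero plates TCA-fixed at drug addition. Final concentrations 0.01, 0.1, 1, 10 and 100 µM (DMSO stock), 48 h exposure. TCA fixation, 0.4% SRB stain, absorbance 515 nm. GI50 from [(Ti−Tz)/(C−Tz)]×100 = 50.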

[2] = tested on: T47D; assay: Cytotoxicity against human T47D cells after 48 hrs by SRB assay; how it was run: as §1
[3] = tested on: SNB-75; assay: Cytotoxicity against human SNB75 cells after 48 hrs by SRB assay; details: SNB-75, 48 h
How it was run: (§2)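 NCI 60-panel five-dose screen. Cells in RPMI 1640 with 5% FBS and 2 mM L-glutamine are plated at 5000–40,000 cells/well by doubling time and preincubated 24 h at 37 °C in 5% CO2. Drug in DMSO is tested at 0.01, 0.1, 1, 10 and 100 μM for 48 h. Cells are TCA-fixed, stained with SRB and read at 515 nm. GI50 is the concentration giving 50% reduction in net protein increase relative to time-zero and control plates.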

[4] = tested on: SF-295; assay: Cytotoxicity against human SF295 cells after 48 hrs by SRB assay; details: SF-295, 48 h; how it was run: as §2
[5] = tested on: HCT-116; assay: Cytotoxicity against human HCT116 cells after 48 hrs by SRB assay; details: HCT-116, 48 h
How it was run: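 NCI 60-panel five-dose screen. Cells in RPMI 1640 with 5% FBS and 2 mM L-glutamine, plated at 5000–40,000 cells/well by doubling time, preincubated 24 h at 37 °C/5% CO2. Drug from DMSO stock added at 0.01, 0.1, 1, 10 and 100 µM, then 48 h. TCA fixation, SRB stain, absorbance at 515 nm, time-zero plates included. GI50 = 50% reduction in net protein increase versus control.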

[6] = tested on: OVCAR-4; assay: Cytotoxicity against human OVCAR4 cells after 48 hrs by SRB assay; details: OVCAR-4, 48 h; how it was run: as §2
[7] = read-out: LC50 (the source's name)

NC(=O)Nc1ccc2ncnc(Nc3ccc(Cl)cc3)c2c1
GI50 [1]: 4.22 µM
TGI [1]: 43 µM
CC50 [1, 7]: > 100 µM
GI50 [2]: 6.47 µM
TGI [2]: 72.3 µM
CC50 [2, 7]: > 100 µM
GI50 [3]: 3.36 µM
TGI [3]: 47 µM
CC50 [3, 7]: > 100 µM
GI50 [4]: 14.8 µM
TGI [4]: 45.5 µM
CC50 [4, 7]: > 100 µM
GI50 [5]: 24.9 µM
TGI [5]: > 100 µM
CC50 [5, 7]: > 100 µM
GI50 [6]: 9.14 µM
TGI [6]: > 100 µM
CC50 [6, 7]: > 100 µM
